# CXCR6 inh = inhibitors of human CXCR6 receptor; inhibition, % at 20 µM; CHO-K1 PathHunter CXCR6 beta-arrestin, luminescence; O00574; AID 602244; actives 0.36% (n = 360,000); in the data active = inhibition above about 34%, passing the limit was not always enough;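 note: antagonist mode with CXCL16 agonist at 10 nM final; 0% = 10 nM CXCL16 with DMSO and 100% = unstimulated wells without agonist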
# Target sequence (O00574 whole entry, looked up): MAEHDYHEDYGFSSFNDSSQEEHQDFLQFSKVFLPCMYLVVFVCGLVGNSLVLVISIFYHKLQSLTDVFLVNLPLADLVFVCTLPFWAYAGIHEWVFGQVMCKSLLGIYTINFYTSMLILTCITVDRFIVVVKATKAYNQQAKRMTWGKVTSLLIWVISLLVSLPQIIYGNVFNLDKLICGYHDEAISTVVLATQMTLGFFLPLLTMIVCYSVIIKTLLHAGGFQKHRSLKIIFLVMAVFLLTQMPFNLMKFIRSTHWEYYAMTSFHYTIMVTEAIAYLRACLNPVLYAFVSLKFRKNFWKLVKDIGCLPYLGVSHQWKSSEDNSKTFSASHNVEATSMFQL
# APJ agonist = activates the human apelin receptor APJ. CHO-K1 APJ PathHunter beta-arrestin, luminescence; 0% DMSO wells, 100% apelin. activation, % at 20 µM. actives 0.11% (n = 330,000). AID 2520;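 active = activation more than six SD over the plate average, tested at 20 µM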;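 note: 0% = DMSO alone and 100% = apelin-13 at 10 nM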
#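 Assay system: engineered CHO-K1 APJ arrestin reporter cells; Amount: 1000 CHO-K1 reporter cells seeded per well; Dosing: one dose, 20 µM compound, 1% DMSO; Times: compound stimulation 90 min at 25 °C, detection 60 min; Measured by: luminescent beta-gal fragment complementation, chemiluminescent substrate; Read-out: APJ–arrestin association signal; Controls: DMSO vs Apelin-13 10 nM.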
# CCR6 antagonist = blocks CCL20-driven beta-arrestin recruitment at human CCR6. P51684. CHO-K1 CCR6 PathHunter beta-arrestin, luminescence, CCL20-stimulated. inhibition, % at 20 µM. actives 0.49% (n = 340,000);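 active = compounds whose inhibition of the agonist-driven luminescence signal at 20 µM reaches about 50%, limit read from the data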;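 note: cells stimulated with CCL20 at 14 nM final; plate controls were DMSO with CCL20 for no effect and DMSO without agonist for full effect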
# APJ antagonist = antagonists of human APJ apelin receptor. P35414. CHO-K1 APJ beta-arrestin complementation, luminescence. inhibition, % at 20 µM. actives 0.32% (n = 330,000);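 active = inhibition above about 40% at 20 µM, limit read from the data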;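 note: cells challenged with 10 nM apelin-13 agonist together with compound; plate controls were apelin-13 plus DMSO wells for no effect and DMSO wells lacking apelin-13 for full effect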
# EBI2 block = antagonists of human EBI2 receptor; EBI2 beta-arrestin recruitment, luminescence, 7a,25-OHC stimulated; inhibition, % at 5 µM; P32249; AID 651636; actives 0.81% (n = 360,000); in the data active = inhibition above about 38%;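 note: enzyme fragment complementation signal reports receptor beta-arrestin coupling in cells; 0% = agonist plus DMSO wells and 100% = wells without agonist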
# H9c2 TAG inh = reduces triacylglycerol accumulation in H9c2 cells; Nile Red lipid (TAG) fluorescence; cells loaded with 200 µM oleic acid; actives 0.66% (n = 230,000); inhibition, % at 12.5 µM; AID 651582;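 active = pattern-corrected inhibition of lipid staining of at least 50% with the nuclear-stain viability signal not falling by more than 50%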;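 note: 0% = DMSO wells and 100% = triacsin C control wells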
# APJ antag confirm = APJ receptor antagonism confirmation; shares compounds with APJ antagonist; APJ beta-arrestin recruitment, luminescence, antagonist mode; inhibition, % at 20 µM; actives 66% (n = 950); AID 2766; in the data active = inhibition above about 50%
# An asterisk follows results filed as active; x = no result shown. Hits are enriched below; roughly 1.9% of the tested compounds scored in any of these assays.
SMILES,CXCR6 inh,APJ agonist,CCR6 antagonist,APJ antagonist,EBI2 block,H9c2 TAG inh,APJ antag confirm
O=C(c1ccc2c(c1)OCO2)N1CCN(c2ccc(C(F)(F)F)cn2)CC1,-4,-2,11,-6,-7,x,x
Cc1ccc(N=C2C(=O)Nc3c(C)cccc32)cc1,18,-9,58*,43*,11,x,95*
Cc1cc([N+](=O)[O-])nn1CC(=O)NNC(=S)Nc1ccc([N+](=O)[O-])cc1,27,-7,40,47*,11,x,70*
CN(Cc1ccccc1)C(=O)[C@@H]1CCCN1C(=O)[C@@H]1CCCN1C(=O)c1ccccc1,-6,x,x,x,-15,x,x
Cc1ccc(S(=O)(=O)Nc2cccc3cccnc23)c([N+](=O)[O-])c1,30,-24,49,58*,23,-8,56*
CCOC(=O)c1c(-c2ccc(-c3ccccc3)cc2)csc1NC(=O)CNCCN(C)C,32,-6,78*,43*,-7,x,96*
S=C(Nc1ccccc1)Nc1nc2ccccc2n1CCOc1ccc(Br)cc1,8,3,-7,0,0,23,x
CCCN1C(=O)/C(=C/C=C2\N(CC)c3ccccc3C2(C)C)SC1=S,20,-12,34,15,37,-391,x
Cc1ccc(Nc2nc(N3CCOCC3)nc(N3CCOCC3)n2)cc1C,6,0,0,13,-3,x,x
COc1ccc(/C=C/C(=O)NC(=S)NNC(=O)c2c(-c3ccccc3)noc2C)cc1,32,-7,3,43*,17,x,92*
CC1=C(C(=O)N(C)C)CC(CC(=O)NCc2ccco2)C(=O)N1Cc1ccccc1 (centres undefined),5,x,x,x,-2,-1,x
Cc1ccccc1CN1CC2=C(CCN(Cc3ccccc3)C2=O)N2CCN=C12,-2,x,x,x,3,x,x
CCc1ccc(CN2CCC(N3CCC(C(=O)N4CCCC4)CC3)CC2)o1,-17,-2,4,6,-9,x,x
S=C1NCCc2ccccc2C1c1ccccc1Cl (centres undefined),35,-11,52*,44*,9,-16,87*
CC1(c2nnc(-c3ccc(Cl)cc3)o2)CC(c2ccncc2)=NO1 (centres undefined),2,-1,-1,12,-9,-3,x
CCOc1cc(/C=C2\C(=O)ON=C2c2ccccc2)cc(Br)c1O,29,-7,42,46*,-15,x,74*
O=C1N/C(=C\c2ccccc2)C(O)=C1C=NCc1ccccc1,-2,0,13,45*,-1,x,10
Cc1ccc2nsnc2c1NC(=O)Cc1ccc(Cl)cc1,8,-5,19,45*,8,-4,47
COc1ccc(OC)c(S(=O)(=O)NC(=O)C2(C)CCN2C(=O)CC2CCCC2)c1 (centres undefined),2,x,x,x,-2,8,x
C=CCn1c(=O)[nH]c2cc(C(=O)N3CC=C(c4ccccc4)CC3)ccc2c1=O,-17,-5,12,52*,1,-5,-13
O=C(NC(=S)Nc1ccccc1C(=O)O)c1cncc(Br)c1,-12,-4,-6,21,1,-3,x
O=C(CCC(=O)OCC(=O)c1ccc(Cl)cc1Cl)Nc1cccc2cccnc12,12,-12,62*,64*,9,-2,92*
C#CC(=O)CC1(CN(Cc2ccccc2)C(=O)OC(C)(C)C)CCCCC1,7,x,10,x,3,43,x
CCOc1ccc(N=C2C(=O)Nc3ccc(C)c(Br)c32)cc1,73*,-15,102*,79*,11,x,146*
Cc1cccc(C)c1NC(=O)C1(C)CN(S(C)(=O)=O)CC(=O)N1CCc1ccccc1F (centres undefined),x,x,x,x,4,x,x
SMILES,CXCR6 inh,APJ agonist,CCR6 antagonist,APJ antagonist,EBI2 block,H9c2 TAG inh,APJ antag confirm
O=C(CCN1C(=O)c2cccc([N+](=O)[O-])c2C1=O)NC1CCCCCC1,-1,-2,3,-4,-4,-6,x
C=CCSC(=S)Nc1c(C)n(C)n(-c2ccccc2)c1=O,4,-2,18,47*,-7,11,21
NNC(=O)c1cc(-c2cccs2)nc2ccccc12,-28,1,-17,-5,-9,12,x
O=C(NC(O)C(=O)c1cccs1)c1cccnc1 (centres undefined),7,-7,25,50*,10,8,31
CC(=O)c1sc(NS(=O)(=O)c2ccc(C)cc2)nc1C,1,-2,-1,53*,-4,x,23
CN(C)c1nc(C#N)nc(N2CCOCC2)n1,3,-4,-17,6,-10,-8,x
CCN(CC)c1ccc(C(=O)NC(=S)Nc2cc(S(=O)(=O)N3CCOCC3)ccc2-n2cncn2)cc1,9,-7,34,41*,10,x,82*
COc1cccc(Nc2ccc([N+](=O)[O-])c3nonc23)c1,18,-6,47,41*,-8,2,68*
COc1ccc(N2CC(C(=O)Nc3nc4ccc(S(C)(=O)=O)cc4s3)CC2=O)cc1 (centres undefined),-10,-2,0,4,-5,x,x
CC(C)NC(=O)CN1CCN(Cc2nc(C(c3ccccc3)c3ccccc3)no2)CC1,-9,1,-7,-22,-8,-1,x
O=C(COc1ccc(F)cc1)N1CCCCCCC1,3,0,2,13,-8,0,x
CN(Cc1ccccc1)N=Nc1ccccc1,0,x,x,x,6,-9,x
CC(C)(C)c1ccc(C(=O)Nc2ccc(O)c3c(=O)cc(-c4cccc(Cl)c4)oc23)cc1,11,-1,12,6,-3,109,x
CCN(Cc1ccccc1)c1ccc(N=Nc2nn(C)c(C)c2[N+](=O)[O-])cc1,49*,-7,64*,44*,20,x,113*
CN(C)S(=O)(=O)c1ccc(C(=O)OCC2CCCO2)cc1 (centres undefined),-23,x,2,x,-9,x,x
COc1ccc(C=NNC(=O)c2cc(C)oc2C)cc1O,-6,-3,3,5,-9,14,x
Cc1ccc(NCC(=O)c2ccccc2)cc1Cl,49*,-17,73*,94*,23,-7,101*
CC1=C/C(=C(/c2ccc(O)c(C)c2)c2ccccc2S(=O)(=O)O)C=CC1=O,41*,-9,55*,46*,5,15,59*
O=C(OCC(=O)c1ccc(Cl)cc1Cl)c1ccc2c(c1)C(=O)N(c1cccc3ncccc13)C2=O,8,-9,44,56*,36,4,73*
Cc1cc(C)nc(NNS(=O)(=O)c2ccc(Cl)cc2)n1,26,-17,53*,75*,7,-10,113*
Cc1cc(C)nc(NNS(=O)(=O)c2ccc(F)c(Cl)c2)n1,21,-22,42,53*,30,-13,109*

# High-throughput results deposited in PubChem BioAssay by Sanford-Burnham Center for Chemical Genomics.
